Test results published in ChEMBL document CHEMBL4706681, “New 2-Pyrazoline and Hydrazone Derivatives as Potent and Selective Monoamine Oxidase A Inhibitors” (J Med Chem, 2021).
The source made the active and inactive calls. The rule behind the calls is not given here.

Tests used:
[1] = molecular target: T1, Amine oxidase [flavin-containing] B (Homo sapiens, UniProt P27338); test: Inhibition of recombinant human MAO-B expressed in baculovirus infected BTI insect cells using p-tyramine as substrate incubated for 30 mins by Amplex red reagent based fluorescence analysis; format: cell-based
T1 sequence (P27338 whole entry): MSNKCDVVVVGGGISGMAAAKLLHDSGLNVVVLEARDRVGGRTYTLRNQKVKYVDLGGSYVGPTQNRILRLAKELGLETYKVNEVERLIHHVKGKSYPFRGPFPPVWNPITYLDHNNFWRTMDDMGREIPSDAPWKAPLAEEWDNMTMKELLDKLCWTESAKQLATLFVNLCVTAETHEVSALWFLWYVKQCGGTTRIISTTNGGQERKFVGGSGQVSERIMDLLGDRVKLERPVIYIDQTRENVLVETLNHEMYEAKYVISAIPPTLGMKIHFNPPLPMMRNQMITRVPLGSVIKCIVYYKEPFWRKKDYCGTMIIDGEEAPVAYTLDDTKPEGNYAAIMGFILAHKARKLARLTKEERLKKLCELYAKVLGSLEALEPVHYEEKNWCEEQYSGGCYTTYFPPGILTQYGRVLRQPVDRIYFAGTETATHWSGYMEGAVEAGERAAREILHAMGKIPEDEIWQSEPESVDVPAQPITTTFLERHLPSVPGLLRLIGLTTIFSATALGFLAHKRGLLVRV

[2] = Ex vivo inhibition of MAOA in CD1 mouse brain homogenates assessed as 5-HT levels at 30 mg/kg, po administered as subchronic dose via gavage for 7 days and measured 1 hr post last dose by ELISA kit method (reference value: 0.78 +/- 0.01 ug/g); format: functional; conditions: time 7 day
[3] = Permeability of compound in PBS/EtOH buffer (70:30) at 25 ug/ml incubated for 16 hrs by UV plate reader based PAMPA-BBB
Mus musculus [4] = test: Antidepressant-like activity in po dosed CD1 mouse assessed as maximum efficacy administered as subchronic dose gavage for 7 days and measured 1 h post last dose by Porsolt-forced swim test; format: functional; conditions: time 7 day
Method in brief: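 Male albino CD-1 mice (20–25 g), 12 h light/dark, food and water ad libitum. Dosed by oral gavage once daily for 7 days in 200 μL 0.5% CMC; vehicle-only controls. […] Forced swim test run 1 h after the last dose. Immobility scored every 60 s over 6 min; n = 8–12.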

[5] = Ex vivo inhibition of MAOA in CD1 mouse brain homogenates assessed as inhibition of 5-HT deamination by measuring 5-HIAA metabolite levels at 20 mg/kg, po administered as subchronic dose via gavage for 7 days and measured 1 hr post last dose by HPLC analysis (reference value: 0.18 +/- 0.01 ug/g); format: functional; conditions: time 7 day
[6] = Ex vivo inhibition of MAOA in CD1 mouse brain homogenates assessed as 5-HT levels at 20 mg/kg, po administered as subchronic dose via gavage for 7 days and measured 1 hr post last dose by ELISA kit method (reference value: 0.78 +/- 0.01 ug/g); format: functional; conditions: time 7 day
Mus musculus [7] = test: Antidepressant-like activity in CD1 mouse assessed as reduction in immobility time at 20 mg/kg, po via gavage administered as […] dose for 7 days and measured 1 h post last dose by Porsolt-forced swim test; format: functional, organism-based; conditions: time 7.0 day
[8] = Ex vivo inhibition of MAOA in CD1 mouse brain homogenates assessed as 5-HT levels at 20 mg/kg, po administered as single acute dose via gavage and measured after 1 hr by ELISA kit method (reference value: 0.80 +/- 0.006 ug/g); format: functional

Ki [1]	Papp at 16 h, 25 ug/ml [3]	SMILES	Activity [2]	Emax (Mus musculus [4])	Activity [5]	Activity [6]	Activity (Mus musculus [7])	Activity [8]
655 µM	8.05 ×10⁻⁶ cm/s	COc1ccc(C2=NN(C(=O)Cn3c(=O)oc4ccc(C)cc43)C(c3cccc(OC)c3OC)C2)cc1 (stereo not drawn)	1.15 µg/g	–	–	–	–	–
–	–	O=C(NCCN1CCOCC1)c1ccc(Cl)cc1 [MOCLOBEMIDE]	–	20 mg/kg	0.23 µg/g	0.91 µg/g	Active	0.83 µg/g
